UBC13 inh – UBC13 polyubiquitin chain formation inhibitors, primary screen, biochemical, TR-FRET, uHTS. inhibition, % at 20 µM. AID 485273, 2010. 330,000 tested, 0.47% active; in the data active = inhibition above about 45%, passing the limit was not always enough
Target sequence (P61088 whole entry, looked up): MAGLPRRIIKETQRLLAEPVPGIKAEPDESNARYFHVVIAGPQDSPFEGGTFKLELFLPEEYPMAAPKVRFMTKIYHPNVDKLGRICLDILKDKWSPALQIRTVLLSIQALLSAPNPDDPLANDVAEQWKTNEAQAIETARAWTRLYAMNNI
ZTA DNA inh – ZTA (EBV) inhibition in EBNA-1 counter-screen; P03206; ZTA-DNA binding, fluorescence polarization; inhibition, % at 11 µM; 320,000 tested, 0.15% active; in the data active = inhibition above about 33%
Target sequence (P03206 whole entry, looked up): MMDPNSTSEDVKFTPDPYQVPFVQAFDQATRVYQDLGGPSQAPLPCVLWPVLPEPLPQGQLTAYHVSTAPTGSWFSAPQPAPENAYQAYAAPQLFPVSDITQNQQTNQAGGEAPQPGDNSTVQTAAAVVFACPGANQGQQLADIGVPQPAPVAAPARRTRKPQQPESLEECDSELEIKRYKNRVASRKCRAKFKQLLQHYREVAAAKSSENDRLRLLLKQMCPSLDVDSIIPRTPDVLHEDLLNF
Apaf-1 inh – inhibitors of human Apaf-1 apoptosome, primary screen, biochemical, DEVD-Rh110 fluorescence, uHTS; Apoptotic protease-activating factor 1 (Homo sapiens), O14727; reconstituted apoptosome caspase-3 activity; inhibition, % at 20 µM; 330,000 tested, 0.71% active; AID 489030, 2010; active = inhibition of at least 40% at 20 µM;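 note: plate controls were DMSO wells for no effect and DEVD-CHO caspase inhibitor wells for full effect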
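Material: biochemical Apaf-1 apoptosome reconstitution. Medium: Hepes buffer, pH 7.5. Also added: cytochrome c activation, bis-DEVD rhodamine 110 substrate. Timing: 30 min compound preincubation, 50 min activation, room temperature. Measured by: rhodamine 110 fluorescence at Ex 480/Em 540 nm.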
PREPL inh – PREPL enzyme inhibitors, primary screen, biochemical, fluorescence polarization. AID 2751, 2010. inhibition, % at 5.96 µM. 320,000 tested, 0.68% active. recombinant PREPL, fluorescence polarization activity-based probe. Prolyl endopeptidase-like (Homo sapiens), Q4J6C6;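 note: 0% = enzyme with DMSO and 100% = wells lacking enzyme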
EBNA-1 inh – EBNA-1 DNA-binding inhibitors, primary screen, biochemical, fluorescence polarization; inhibition, % at 14.8 µM; 300,000 tested, 0.34% active; in the data active = inhibition above about 28%
EBNA-1 inh conf – EBNA-1 DNA-binding inhibitors, retest, confirmation, biochemical, fluorescence polarization, triplicate; shares compounds with EBNA-1 inh; Recombinant EBNA-1 DBD, Cy5-DNA fluorescence polarization; inhibition, % at 14.8 µM; 830 tested, 35% active; AID 2292, 2010;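 active = mean inhibition across replicates above a set limit taken from the earlier primary screen, cut at about 28% in these data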;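 note: plate controls were EBNA-1 protein with DMSO for no effect and wells lacking EBNA-1 for full effect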
ZTA counter trip – EBV Zta DNA binding inhibitors, counter-screen for EBNA-1 inhibitor project, biochemical, fluorescence polarization, triplicate; inhibition, % at 11.1 µM; 830 tested, under 10 active; Zta-ZRE DNA binding, Cy5 fluorescence polarization; shares compounds with EBNA-1 inh;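 active = mean inhibition over triplicates above a set limit taken from the primary EBNA-1 screen, cut at about 37% in these data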;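 note: purified full length Zta protein with Cy5 labeled ZRE DNA probe; 0% = Zta with DMSO and 100% = wells lacking Zta protein; inhibitors lower polarization by freeing the labeled DNA probe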
ZTA inh confirm – EBV Zta binding to ZRE DNA, inhibitors, confirmation, biochemical, fluorescence polarization, triplicate | inhibition, % at 11.1 µM | 320 tested, 30% active | shares compounds with ZTA DNA inh | AID 2361, 2010;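 active = mean inhibition across triplicate runs above the hit threshold derived for the original primary screen, cut at about 33% in these data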;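 note: 0% = Zta with DMSO and 100% = wells lacking Zta protein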
EBNA1 counter – EBNA-1 DNA-binding inhibition, counter-screen for ZTA inhibitor project, biochemical, fluorescence polarization | shares compounds with ZTA DNA inh | inhibition, % at 14.8 µM | 320 tested, under 10 active; call rule not given here
PREPL confirm – human PREPL enzyme inhibitors, confirmation, biochemical, fluorescence polarization; shares compounds with PREPL inh; recombinant PREPL, fluorescence polarization activity probe; inhibition, % at 5.96 µM; 2,000 tested, 67% active;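 note: 0% = protein with DMSO and 100% = wells lacking protein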
Apaf-1 inh conf2 – Apaf-1 inhibitors, single-dose retest, confirmation, biochemical, fluorescence, DEVD-Rh110, 20 µM; inhibition, % at 20 µM; 1,800 tested, 25% active; shares compounds with Apaf-1 inh; AID 504614, 2011; reconstituted apoptosome, caspase-3 DEVD-Rh110 fluorescence;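 active = mean inhibition of at least 40% at 20 µM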;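 note: plate controls were DMSO wells for no effect and DEVD-CHO caspase inhibitor control wells for full effect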
Rh110 interf inh – Rh110 fluorescence interference by putative Apaf-1 inhibitors, confirmation, artefact control for Apaf-1 inhibitor project, biochemical, 20 µM; shares compounds with Apaf-1 inh; quenched caspase reaction; activation (fluorescence interference), % at 20 µM; 1,800 tested, under 10 active; AID 504615, 2011;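 active = signal rise of 40% or more at 20 µM, treated as a fluorescence artifact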
Fluor interf inh – fluorescence interference of Apaf-1 inhibitor hits, dose response, artefact control for Apaf-1 inhibitor project. shares compounds with Apaf-1 inh. fluorescence interference counterscreen, Apaf-1 assay format. IC50, µM. 460 tested, under 10 active; call rule not given here
Starred values were filed as active, the others as inactive; . = no result shown; + = active, no number. Shown are actives, neighbours in structure and some others; about 1.7% of the full set was active somewhere. Cut-off read from the data, not from the text of the source, unless noted: active = inhibition above about 43%; inactive = the rest.

SMILES | UBC13 inh | ZTA DNA inh | Apaf-1 inh | PREPL inh | EBNA-1 inh | EBNA-1 inh conf | ZTA counter trip | ZTA inh confirm | EBNA1 counter | others
CCOC1(OCC)N=C(N)C2(C#N)C(c3cccc(C)c3)C12C#N (stereo not given) | 5.5 | 67.3* | -2.8 | 2.0 | 5.0 | . | . | -6.0 | -7.7
CCn1c(SCC(=O)Nc2nnc(C)s2)nnc1C(C)NC(=O)c1ccccc1 (stereo not given) | -1.0 | -12.5 | 1.2 | 10.5 | 2.0 | . | . | . | .
C[n+]1ccccc1/C=C1\Sc2ccccc2N1CCO | -17.1 | -5.3 | -1.1 | 15.6 | -0.7 | . | . | . | .
COCCNC(=O)c1cc(-c2ccccc2)nn1CC1CC(c2cccnc2)=NO1 (stereo not given) | 3.9 | + | -9.4 | 2.8 | 9.0 | . | . | 3.4 | 0.1
NC(=O)c1ccc(NC(=O)CSc2nnc(-c3ccc4c(c3)OCO4)o2)cc1 | 7.5 | 34.5* | -15.4 | 0.2 | . | . | . | 18.0 | 5.6
Cc1ccc(S(=O)(=O)/N=C2/NC(=O)/C(=C/c3cc([N+](=O)[O-])ccc3O)S2)cc1 | -47.0 | 34.0* | 15.0 | 16.0 | -6.8 | . | . | 41.3* | -1.1
Nc1c(-c2n[nH]c(=S)n2-c2ccc(Cl)cc2Cl)cnn1-c1ccccc1 | 4.6 | 7.2 | -4.3 | -4.6 | 21.0 | . | . | . | .
CCOc1ccc2c(C)nc(NC3=NC(C)(C)C=C(C)N3)nc2c1 | 37.3 | 2.3 | 10.5 | 19.1 | -4.0 | . | . | . | .
CC(C)(C)n1nnnc1C(c1cccc(C#N)c1)N1CCCc2ccccc21 (stereo not given) | 0.8 | 44.1* | 1.5 | 8.7 | 13.2 | . | . | 1.4 | 0.8
Cc1cccc(NC(=O)c2ccc(N3C(=O)C4C5C=CC(C6CC56)C4C3=O)cc2)c1 (stereo not given) | 2.5 | 11.4 | 12.9 | -3.7 | 56.6* | 41.2* | 7.1 | . | .
CCOc1cc(/C=C\c2[nH]c(=O)[nH]c(=O)c2[N+](=O)[O-])ccc1OC(C)CC (stereo not given) | -19.7 | 38.6* | 12.5 | 10.4 | 9.0 | . | . | 42.7* | -2.5
N#Cc1nc(-c2ccco2)oc1N1CCN(c2ccccc2)CC1 | 1.8 | -1.1 | 4.1 | 38.8 | 5.3 | . | . | . | .
Cc1nn(-c2ccccc2)c(C)c1C=O | 0.4 | 16.2 | -22.0 | 4.2 | -0.9 | . | . | . | .
Cc1ccnc(SCC(=O)N2CCc3ccccc32)n1 | 7.2 | 4.7 | 4.8 | -0.3 | 32.2* | -1.5 | 0.3 | . | .
COCC(C)NC(C(=O)Nc1ccc(Cl)c([N+](=O)[O-])c1)c1ccccc1 (stereo not given) | -6.2 | -1.9 | 10.1 | 9.9 | 5.6 | . | . | . | .
Cn1c2ccccc2c2cnn(CC(=O)Nc3ccccc3Br)c(=O)c21 | 19.0 | 6.7 | -16.1 | -5.6 | 32.4* | 10.6 | -2.3 | . | .
CC1Oc2ccccc2N(Cc2cccc(F)c2)C1=O (stereo not given) | 8.5 | 3.9 | 1.5 | -31.3 | -10.2 | . | . | . | .
Cn1c(/C(C#N)=C/c2ccc(-c3ccc(S(N)(=O)=O)cc3)o2)nc2ccccc21 | . | 7.1 | . | -0.8 | 39.9* | 38.4* | 13.8 | . | .
COC(=O)Cc1c(C)c2ccc(OCC(=O)N3CCCC(C)C3)c(C)c2oc1=O (stereo not given) | 3.0 | -6.5 | 10.3 | 4.8 | 48.0* | -17.9 | -10.0 | . | .
CC(=O)c1c(OC(=O)c2ccc(C)cc2)c2ccccc2n1C | -2.8 | 4.2 | 2.1 | 7.8 | 7.5 | . | . | . | .
COc1ccc(/C=C2/NC(=O)N(CC(=O)Nc3cccc(C)c3)C2=O)cc1O | -10.8 | 0.3 | -1.4 | 3.7 | 56.4* | 76.2* | -0.9 | . | .
CC(C)c1cc(=O)oc2c3c4c(cc12)CCCN4CCC3 | -4.8 | 3.5 | -1.7 | 34.4 | 7.5 | . | . | . | .
Cc1ccc(S(=O)(=O)Nc2ccc(C(=O)NC3CC3)cc2)cc1 | 2.6 | 2.1 | 1.2 | 5.9 | 6.4 | . | . | . | .
O=S(=O)(Nc1nc2ccccc2nc1-[n+]1cccc(N=C([O-])c2ccccc2Cl)c1)c1ccccc1 | -7.3 | 1.7 | -0.9 | 2.0 | -8.5 | . | . | . | .
O=C(Nc1cccc(-c2cn3ccccc3n2)c1)c1cc2ccccc2oc1=O | -12.5 | 36.4* | 36.9 | 1.4 | 6.2 | . | . | 34.8* | -1.1
SMILES | UBC13 inh | ZTA DNA inh | Apaf-1 inh | PREPL inh | EBNA-1 inh | EBNA-1 inh conf | ZTA counter trip | ZTA inh confirm | EBNA1 counter | others
COc1ccc(NC(=O)CSc2nc3nc(C)cc(C)c3c(=O)[nH]2)cc1 | 1.0 | 27.8 | 6.5 | 45.2* | 60.6* | -14.5 | -6.9 | . | . | PREPL confirm=0.8
Cc1cc(C)nc(NC(=O)NS(=O)(=O)Nc2ccc(Br)cn2)n1 | 2.9 | 33.1* | -2.5 | -1.7 | 14.9 | . | . | -5.9 | -2.6
CCCCc1ccc(-n2nnnc2SCC(=O)Nc2cc(OC)c([N+](=O)[O-])cc2C)cc1 | 2.9 | 2.4 | 10.2 | -4.6 | -12.8 | . | . | . | .
Cc1ccc(-c2nn3c(-c4ccco4)nnc3c3ccccc23)cc1S(=O)(=O)NCC1CCCO1 (stereo not given) | 14.4 | 1.6 | 66.1* | -7.1 | 85.9* | -4.0 | -5.5 | . | . | Apaf-1 inh conf2=82.7*;Rh110 interf inh=6.7;Fluor interf inh=>100
COc1cccc(OC)c1OCCOCCN1CCN(C)CC1 | 4.0 | -14.5 | 1.7 | 0.4 | -16.1 | . | . | . | .
Cc1ccccc1OCc1nnc(SCC(=O)NCc2ccco2)n1C | 4.8 | 35.0* | -7.1 | -40.8 | 12.9 | . | . | -8.4 | 0.3

Assay outcomes (PubChem BioAssay)
